Data set [1] concerns Rattus norvegicus. Nature of the data set: Mean excretion of chloride in conscious rats at a dose of 100 mg/kg given orally. It counts as ADME, organism-based. Details: dose 100 mg/kg, route oral. The conditions noted are these: in vivo, po. In a few lines:
(§1)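 Secondary dose-response in male Sprague-Dawley rats (~160 g), fasted and hydrated as in the primary screen. Oral gavage at 0.3-100 mg/kg in 25 mL/kg saline/0.5% CMC, three cages of two rats per dose. Urine collected 5 h; Na, K, Cl, HCO3 measured. Values are mean excretion (mequiv), compared with controls at P < 0.05.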

In data set [2] the test system is Rattus norvegicus. Kind of data set: Mean excretion of chloride in conscious rats at a dose of 3.0 mg/kg given orally. It counts as ADME, organism-based. Details: dose 3 mg/kg, route oral. The conditions noted are these: in vivo, po. In a few lines: as §1
Data set [3] concerns Rattus norvegicus. Nature of the data set: Mean excretion of potassium in conscious rats at a dose of 100 mg/kg given orally. On the set-up: dose 100 mg/kg, route oral. The format is ADME, organism-based. As to conditions: in vivo, po. In a few lines: as §1
The species entered for data set [4] is Rattus norvegicus. Kind of data set: […]. The format is ADME, organism-based, Urine. The conditions noted are these: in vivo, po, 10 mg/kg. Details: dose 10 mg/kg, route oral. A digest of the protocol: (§2)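 Male Sprague-Dawley rats, about 160 g, fasted 24 h and water withheld 1 1/2 h beforehand; food and water withheld during the test. Dosing by gavage with 25 mL/kg 0.9% saline containing 0.5% (carboxymethyl)cellulose, agent dissolved or suspended. Three cages of two rats each per dose, held in metabolism cages. Urine collected over 5 h. Volume given in mL, Na+ in mequiv. Significance versus control at P < 0.05.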

For data set [5], the species on record is Rattus norvegicus. Kind of data set: […]. The format is ADME, organism-based, Urine. On the set-up: dose 1 mg/kg, route oral. As to conditions: in vivo, po, 1 mg/kg. A digest of the protocol: (§3)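 Dose-response test in male Sprague-Dawley rats of about 160 g, fasted 24 h, with water withheld 1½ h before and during the test. Each rat got a single gavage of 25 mL/kg 0.9% saline with 0.5% carboxymethylcellulose carrying the agent (0.3–100 mg/kg range). Rats were housed two per metabolism cage, and urine was collected for 5 h. Mean urine volume (mL) was compared with controls (P < 0.05).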

A short description of data set [6]: Diuretic activity at 40 mg/kg (screening dose-84.7 umol/kg) in […] in a two stage experiment; T/C1.2 = urine vol of treated rats / urine vol of control rats. It counts as functional. In a few lines:
(§4)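 40 mg/kg given by gavage in 25 mL/kg 0.9% saline with 0.5% (carboxymethyl)cellulose. Four rats per agent, two per metabolism cage; 20 controls; 5 h urine. T/C = treated/control urine volume. Stage-1 T/C of 1.66 or more leads to stage 2; product T/C1·T/C2 of 3.34 or more counts as active.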

In data set [7] the test system is Rattus norvegicus. Kind of data set: Mean excretion of potassium in conscious rats at a dose of 3.0 mg/kg given orally. The format is ADME, organism-based. On the set-up: dose 3 mg/kg, route oral. As to conditions: in vivo, po. In a few lines:
as §1

Data set [8] in a line: Diuretic activity at 40 mg/kg (screening dose-84.7 umol/kg) in […] in a one stage experiment; T/C = urine vol of treated rats / urine vol of control rats. The format is functional. In a few lines:
as §4

Data set [9] concerns Rattus norvegicus. Nature of the data set: Mean excretion of Cl- in conscious rats at a dose of 0.3 mg/kg given orally. It counts as ADME, organism-based, Urine. Details: dose 0.3 mg/kg, route oral. The conditions noted are these: in vivo, po. In a few lines: as §3
The test system of data set [10] is Rattus norvegicus. Kind of data set: Mean excretion of sodium in conscious rats at a dose of 10 mg/kg given orally. Details: dose 10 mg/kg, route oral. The conditions noted are these: in vivo, po. The format is ADME, organism-based. A digest of the protocol:
as §2

Data set [11] deals with Rattus norvegicus. Kind of data set: Mean excretion of […] in conscious rats at a dose of 1.0 mg/kg given orally. The format is ADME, organism-based. Details: dose 1 mg/kg, route oral. As to conditions: in vivo, po. In a few lines: as §2
Data set [12] relates to Rattus norvegicus. Nature of the data set: Mean excretion of potassium in conscious rats at a dose of 1.0 mg/kg given orally. It counts as ADME, organism-based. Details: dose 1 mg/kg, route oral. As to conditions: in vivo, po. A digest of the protocol: as §1
Data set [13] relates to Rattus norvegicus. Kind of data set: Mean excretion of potassium in conscious rats at a dose of 0.3 mg/kg given orally. The format is ADME, organism-based. Details: dose 0.3 mg/kg, route oral. The conditions noted are these: in vivo, po. In a few lines:
as §1

The species named for data set [14] is Rattus norvegicus. Nature of the data set: […]. It counts as ADME, organism-based, Urine. On the set-up: dose 100 mg/kg, route oral. The conditions noted are these: in vivo, po, 100 mg/kg. In a few lines: as §2
Data set [15] concerns Rattus norvegicus. Nature of the data set: Mean excretion of potassium in conscious rats at a dose of 30 mg/kg given orally. It counts as ADME, organism-based. As to conditions: in vivo, po. On the set-up: dose 30 mg/kg, route oral. In a few lines: as §1
Data set [16] has as its system Rattus norvegicus. Kind of data set: Mean excretion of sodium in conscious rats at a dose of 0.3 mg/kg given orally. On the set-up: dose 0.3 mg/kg, route oral. It counts as ADME, organism-based. The conditions noted are these: in vivo, po. A digest of the protocol: as §2
The subject of data set [17] is Rattus norvegicus. Kind of data set: Mean excretion of chloride in conscious rats at a dose of 10 mg/kg given orally. The conditions noted are these: in vivo, po. It counts as ADME, organism-based. On the set-up: dose 10 mg/kg, route oral. A digest of the protocol:
as §1

In data set [18] the test system is Rattus norvegicus. Nature of the data set: Mean excretion of potassium in conscious rats at a dose of 10 mg/kg given orally. It counts as ADME, organism-based. On the set-up: dose 10 mg/kg, route oral. As to conditions: in vivo, po. In a few lines: as §1
The subject of data set [19] is Rattus norvegicus. Nature of the data set: Mean excretion of sodium in conscious rats at a dose of 100 mg/kg given orally. Details: dose 100 mg/kg, route oral. As to conditions: in vivo, po. It counts as ADME, organism-based. In a few lines:
as §2

Data set [20] is filed under the species Rattus norvegicus. Nature of the data set: […]. It counts as ADME, organism-based, Urine. On the set-up: dose 30 mg/kg, route oral. The conditions noted are these: in vivo, po, 30 mg/kg. In a few lines:
as §2

Data set [21] is filed under the species Rattus norvegicus. Kind of data set: […]. It counts as ADME, organism-based, Urine. Details: dose 0.3 mg/kg, route oral. The conditions noted are these: in vivo, po, 0.3 mg/kg. A digest of the protocol: as §3
Data set [22] relates to Rattus norvegicus. Kind of data set: Mean excretion of chloride in conscious rats at a dose of 30 mg/kg given orally. The format is ADME, organism-based. Details: dose 30 mg/kg, route oral. The conditions noted are these: in vivo, po. In a few lines:
as §1

The species entered for data set [23] is Rattus norvegicus. Nature of the data set: […]. It counts as ADME, organism-based, Urine. Details: dose 3 mg/kg, route oral. As to conditions: in vivo, po, 3 mg/kg. A digest of the protocol: as §2
The test system of data set [24] is Rattus norvegicus. Kind of data set: Mean excretion of sodium in conscious rats at a dose of 3.0 mg/kg given orally. It counts as ADME, organism-based. Details: dose 3 mg/kg, route oral. The conditions noted are these: in vivo, po. A digest of the protocol: as §2
The test system of data set [25] is Rattus norvegicus. Kind of data set: Mean excretion of chloride in conscious rats at a dose of 1.0 mg/kg given orally. The conditions noted are these: in vivo, po. It counts as ADME, organism-based. On the set-up: dose 1 mg/kg, route oral. In a few lines: as §1
Data set [26] relates to Rattus norvegicus. Nature of the data set: Mean excretion of sodium in conscious rats at a dose of 30 mg/kg given orally. It counts as ADME, organism-based. Details: dose 30 mg/kg, route oral. The conditions noted are these: in vivo, po. A digest of the protocol: as §2
Data set [27] can be described thus: Diuretic activity at 40 mg/kg (screening dose-84 umol/kg) in male […] in a one stage experiment; T/C = urine vol of treated rats / urine vol of control rats. The format is functional. A digest of the protocol:
as §4

Data set [28] can be described thus: Diuretic activity at 40 mg/kg (screening dose-84 umol/kg) in male […] in a two stage experiment; T/C1.2 = urine vol of treated rats / urine vol of control rats. It counts as functional. A digest of the protocol:
as §4

Data set [29] can be described thus: Diuretic activity at 40 mg/kg (screening dose-90.5 umol/kg) in […] in a one stage experiment; T/C = urine vol of treated rats / urine vol of control rats. The format is functional. A digest of the protocol:
as §4

SMILES strings stand for the structures.

Turning to `COc1ccc(C(CN(C)C)c2nnc3n2-c2ccc(Cl)cc2C(c2ccccc2)=NC3)cc1` (configuration not stated), the “Mean excretion of Cl-” value in data set [1] is on record as 1.65 m equiv; in data set [2], 0.75 m equiv; in [9], 0.71 m equiv; in [17], 0.93 m equiv; in data set [22], 1.55 m equiv; in data set [25], 0.71 m equiv. For the same compound, the “Mean excretion of K+” value is 0.26 m equiv in [3]; 0.23 m equiv in data set [7]; 0.25 m equiv in data set [12]; 0.23 m equiv in data set [13]; 0.18 m equiv in data set [15]; 0.19 m equiv in [18]. Besides, the Mean urine volume came out at 5.74 mL in data set [4]; 4.81 mL in [5]; 12.25 mL in data set [14]; 10.47 mL in data set [20]; 4.13 mL in data set [21]; 4.98 mL in data set [23]. Also, the “T/C 1.2” value in data set [6] is 5.57. Also, the “T/C 1” value in [8] is recorded as 2.77. The “Mean excretion of Na+” value in data set [10] is recorded as 0.93 m equiv; in [11], 0.66 m equiv; in [16], 0.67 m equiv; in data set [19], 1.91 m equiv; in [24], 0.68 m equiv; in [26], 1.58 m equiv.
For `CN(C)CC(c1ccccc1)c1nnc2n1-c1ccc(Cl)cc1C(c1ccccc1Cl)=NC2` (configuration not stated), the “T/C 1” value in data set [27] is given as 1.87. Also, in [28], the “T/C 1.2” value was 2.66.
As to `CN(C)CC(c1ccccc1)c1nnc2n1-c1ccccc1C(c1ccccc1Cl)=NC2` (configuration not stated), the “T/C 1” value in data set [29] turned out to be 1.62.
In the case of `COc1ccccc1C(CN(C)C)c1nnc2n1-c1ccc(Cl)cc1C(c1ccccc1)=NC2` (configuration not stated), the “Mean excretion of Cl-” value in [1] is 0.69 m equiv; in [2], 0.8 m equiv; in data set [9] it was 0.69 m equiv; in data set [17], 0.71 m equiv; in [22] it was 0.76 m equiv; in data set [25], 0.69 m equiv. Moreover, the “Mean excretion of K+” value in [3] is on record as 0.26 m equiv; in data set [7] it was 0.24 m equiv; in [12], 0.23 m equiv; in [13], 0.17 m equiv; in [15], 0.23 m equiv; in data set [18] it was 0.22 m equiv. Besides, the Mean urine volume stood at 4.92 mL in data set [4]; 5.08 mL in data set [5]; 4.56 mL in [14]; 5.19 mL in data set [20]; 4.8 mL in [21]; 5.38 mL in data set [23]. In data set [6], the “T/C 1.2” value turned out to be 5.03. Besides, the “T/C 1” value in data set [8] amounted to 2.69. For the same compound, the “Mean excretion of Na+” value in data set [10] stood at 0.72 m equiv; in data set [11], 0.6 m equiv; in [16], 0.63 m equiv; in data set [19] it was 0.6 m equiv; in [24], 0.68 m equiv; in [26] it was 0.61 m equiv.
As to `CN(C)CC(c1cccc(Cl)c1)c1nnc2n1-c1ccc(Cl)cc1C(c1ccccc1)=NC2` (configuration not stated), in data set [27], the “T/C 1” value is 1.86. In addition, in data set [28], the “T/C 1.2” value is 3.2.

Values taken from ChEMBL document CHEMBL1124476, “1-(2-aminoethyl)-6-aryl-4H- [1,2,4]triazolo[4,3-a][1,4]benzodiazepines with diuretic and natriuretic activity” (J Med Chem, 1989).
